Measured values taken from ChEMBL document CHEMBL1140174, “A copper(I)-catalyzed 1,2,3-triazole azide-alkyne click compound is a potent inhibitor of a multidrug-resistant HIV-1 protease variant” (J Med Chem, 2008).
pEC50, pIC50, pKi: −log10 of the molar value. The source made the active and inactive calls. The rule behind the calls is not given here.

How the values were obtained:
[1] = system: Human immunodeficiency virus 1; assay: Antiviral activity against multidrug-resistant HIV1 with protease V82A, M46I, […], V77I, L24I, L63P mutation in human SubT1 cells assessed as inhibition of viral replication at 250 nM measured at 6 days postinfection by p24 ELISA assay relative to control; assay type: functional
Summary of the method: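 SupT1 cells (RPMI 1640, 10% fetal calf serum, 2mM L-glutamine, penicillin/streptomycin) infected with 10–100ng/mL p24 of SupT1-grown virus at 37°C, washed, then resuspended in medium with or without inhibitor (1–4000 nM range). Supernatant sampled every second day with medium and inhibitor replenished. p24 quantified by ELISA 6 days post infection, expressed as percentage of untreated cells.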

Protease = Protease (Human immunodeficiency virus 1, UniProt Q9YQ12); assay: Inhibition of wild type HIV1 protease
Summary of the method: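 Purified HIV-1 protease (expression and purification described in earlier work) is preincubated with inhibitor in 25mM MES pH 5.6, 200mM NaCl, 5% glycerol, 1mM DTT in a prewarmed plate. Final concentrations: 25nM protease, 30µM fluorogenic anthranilyl substrate H-2992, 0.001–600µM inhibitor. Cleavage is read as fluorescence intensity. IC50 comes from nonlinear regression of initial velocities against inhibitor concentration, and Ki is calculated with the Cheng-Prusoff equation.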

[2] = Inhibition of multidrug-resistant HIV1 protease with V82A, M46I, F53L, V77I, L24I, L63P mutation; set-up: species or system Human immunodeficiency virus 1
Summary of the method: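 Fluorogenic cleavage assay with purified protease in 25mM MES pH 5.6, 200mM NaCl, 5% glycerol, 1mM DTT. Final concentrations 25nM enzyme, 30μM anthranilyl substrate H-2992, inhibitor 0.001–600μM. Reaction started by adding substrate in a prewarmed plate, read by fluorescence. IC50 by nonlinear regression of initial velocities; Ki from Cheng-Prusoff.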

[3] = system: Human immunodeficiency virus 1; assay: Antiviral activity against wild type HIV1 in human SubT1 cells assessed as inhibition of viral replication at 250 nM measured at 6 days postinfection by p24 ELISA assay; assay type: functional, organism-based
Summary of the method: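 SupT1 cells (RPMI 1640, 10% fetal calf serum) were infected with wild-type HIV-1 (10–100ng/mL p24) at 37°C, washed, then cultured with inhibitor at 1–4000 nM. Every second day supernatant was sampled and medium plus inhibitor replaced. p24 was measured by ELISA 6 days post-infection and expressed as a percentage of untreated cells (relative p24).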

[4] = system: Human immunodeficiency virus 1; assay: Antiviral activity against wild type HIV1 in human SupT1 cells assessed as inhibition of viral replication measured at 6 days postinfection by p24 ELISA assay; assay type: functional, organism-based; conditions: Human immunodeficiency virus 1, SUP-T1, 144 h
Summary of the method: (§1)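 SupT1 cells (RPMI 1640, 10% FCS, 2mM L-glutamine, penicillin/streptomycin) infected with 10–100ng/mL p24 of virus at 37°C, washed, then cultured ± inhibitor at 1–4000 nM. Supernatant sampled every second day with media and inhibitor replenished. p24 measured by ELISA at 6 days post-infection, expressed as percentage of untreated cells; EC50 by nonlinear regression.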

[5] = system: Human immunodeficiency virus 1; assay: Antiviral activity against wild type HIV1 in human SupT1 cells assessed as viral LTR-driven luciferase activity using TZM-bl cells; assay type: functional, organism-based; conditions: Human immunodeficiency virus 1, SUP-T1
Summary of the method: (§2)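 SupT1 cells infected at MOI 0.001–0.005 and cultured with inhibitor at 1–4000 nM. On day 5–6, cell-free supernatant transferred to 10^4 TZM-bl cells carrying an HIV-1 LTR-driven luciferase reporter. Luciferase read by luminescence after 48 h. EC50 from nonlinear regression.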

[6] = system: Human immunodeficiency virus 1; assay: Antiviral activity against multidrug-resistant HIV1 with protease V82A, M46I, F53L, V77I, L24I, L63P mutation in human SupT1 cells assessed as inhibition of viral replication measured at 6 days postinfection by p24 ELISA assay; assay type: functional, organism-based; conditions: Human immunodeficiency virus 1, SUP-T1, 144 h; summary of the method: as §1
[7] = system: Human immunodeficiency virus 1; assay: Antiviral activity against multidrug-resistant HIV1 with protease V82A, M46I, F53L, V77I, L24I, L63P mutation in human SupT1 cells assessed as viral LTR-driven luciferase activity using TZM-bl cells; assay type: functional, organism-based; conditions: Human immunodeficiency virus 1, SUP-T1; summary of the method: as §2

Chain of Protease (Q9YQ12 whole entry): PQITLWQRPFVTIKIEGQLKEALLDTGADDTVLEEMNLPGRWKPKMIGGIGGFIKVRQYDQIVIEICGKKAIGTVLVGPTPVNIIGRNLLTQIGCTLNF

Compound	fold change (FC) [1]	pIC50 (Protease)	pKi (Protease)	pIC50 [2]	pKi [2]	Activity [3]	pEC50 [4]	pEC50 [5]	pEC50 [6]	pEC50 [7]
COc1ccc(S(=O)(=O)N(CC(C)C)C[C@@H](O)[C@H](Cc2ccccc2)n2cc(COC(=O)N[C@H]3c4ccccc4C[C@H]3O)nn2)cc1	20	8.22	8.57	7.80	8.15	Active	7.52	7.07	7.26	6.59
CC(C)[C@H](NC(=O)[C@H](C)NC(=O)OCc1ccccc1)C(=O)N[C@@H](Cc1ccccc1)[C@@H](O)[C@H](O)[C@H](Cc1ccccc1)NC(=O)[C@@H](NC(=O)[C@H](C)NC(=O)OCc1ccccc1)C(C)C	–	–	–	–	–	–	7.34	7.04	–	–
